In ChEMBL document CHEMBL3091329, “Discovery of tetrahydroisoquinoline-based CXCR4 antagonists” (ACS Med Chem Lett, 2013):
pIC50: −log10 of the molar value.

Legend:
[1] = biological target: T1, C-X-C chemokine receptor type 4 (Homo sapiens, UniProt P61073); assay: Antagonist activity at CXCR4 in human Chem-1 cells assessed as inhibition of SDF-1alpha-mediated calcium flux preincubated for 10 mins by FLIPR assay; format: functional, cell-based
[2] = Cytotoxicity against human MAGI-CCR5 cells assessed as cell viability after 2 to 6 days by MTS assay
[3] = biological target: T1, C-X-C chemokine receptor type 4; assay: Ratio of IC50 for CXCR4 in human MAGI-CCR5 cells assessed as inhibition of HIV-1 3B entry to IC50 for CXCR4 in human Chem-1 cells assessed as inhibition of SDF-1alpha-mediated calcium flux; format: functional, cell-based
In short: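 Two IC50s taken as a ratio. The first is from blockade of HIV-1 IIIB attachment in CCR5/CXCR4-expressing HeLaCD4-LTR-β-gal (MAGI) cells, with cytotoxicity (TC50) assessed alongside. The second is from inhibition of CXCL12-induced Ca2+ flux/release in Chem-1 cells. Each assay was run in duplicate.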

T1 sequence (P61073 whole entry): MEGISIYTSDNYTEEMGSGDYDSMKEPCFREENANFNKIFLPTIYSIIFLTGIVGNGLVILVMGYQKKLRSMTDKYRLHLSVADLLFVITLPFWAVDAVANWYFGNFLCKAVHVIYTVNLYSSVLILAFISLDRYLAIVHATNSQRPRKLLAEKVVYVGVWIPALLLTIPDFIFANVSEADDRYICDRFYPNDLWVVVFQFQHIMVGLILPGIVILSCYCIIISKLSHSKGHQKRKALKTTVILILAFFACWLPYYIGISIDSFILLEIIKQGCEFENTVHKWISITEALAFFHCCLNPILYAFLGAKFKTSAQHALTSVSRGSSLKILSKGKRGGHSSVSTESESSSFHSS

SMILES: NCCCCN(C[C@H]1Cc2ccccc2CN1Cc1ccccn1)[C@H]1CCCc2cccnc21
- pIC50 [1]: 7.25
- CC50 ([2]; MAGI-CCR5 cells): > 10000 nM

SMILES: CC(C)NCCCCN(C[C@H]1Cc2ccccc2CN1)[C@H]1CCCc2cccnc21
- Ratio IC50 [3]: 2
- pIC50 [1]: 8.15
- CC50 ([2]; MAGI-CCR5 cells): > 10000 nM

SMILES: CN1Cc2ccccc2C[C@@H]1CN(CCCCN)[C@H]1CCCc2cccnc21
- pIC50 [1]: 7.41
- CC50 ([2]; magi-ccr5): > 10000 nM

SMILES: NCCCCN(C[C@H]1Cc2ccccc2CN1Cc1cocn1)[C@H]1CCCc2cccnc21
- pIC50 [1]: 6.31
- CC50 ([2]; magi-ccr5): > 10000 nM

SMILES: NCCCCN(C[C@H]1NCCc2ccccc21)[C@H]1CCCc2cccnc21
- CC50 ([2]; magi-ccr5): > 30000 nM

SMILES: NCCCCN(C[C@@H]1NCCc2ccccc21)[C@H]1CCCc2cccnc21
- CC50 ([2]; magi-ccr5): > 30000 nM

SMILES: NCCCCN(C[C@@H]1CCc2ccccc2N1)[C@H]1CCCc2cccnc21
- CC50 ([2]; magi-ccr5): > 30000 nM

SMILES: NCCCCN(C[C@H]1CCc2ccccc2N1)[C@H]1CCCc2cccnc21
- CC50 ([2]; magi-ccr5): > 30000 nM

SMILES: CC(C)N1Cc2ccccc2C[C@@H]1CN(CCCCN)[C@H]1CCCc2cccnc21
- pIC50 [1]: 6.85
- CC50 ([2]; MAGI-CCR5 cells): > 10000 nM

SMILES: NCCCCN(C[C@H]1Cc2ccccc2CN1CC(=O)N1CCOCC1)[C@H]1CCCc2cccnc21
- pIC50 [1]: 6.24
- CC50 ([2]; magi-ccr5): > 10000 nM

SMILES: NCCCCN(C[C@H]1Cc2ccccc2CN1Cc1ccncc1)[C@H]1CCCc2cccnc21
- pIC50 [1]: 6.18
- CC50 ([2]; MAGI-CCR5 cells): > 10000 nM

SMILES: CC(=O)NCCCCN(C[C@H]1Cc2ccccc2CN1)[C@H]1CCCc2cccnc21
- pIC50 [1]: 8.40
- CC50 ([2]; magi-ccr5): > 10000 nM

SMILES: NCCCCN(C[C@H]1Cc2ccccc2CN1Cc1cccnc1)[C@H]1CCCc2cccnc21
- pIC50 [1]: 6.46
- CC50 ([2]; MAGI-CCR5 cells): > 10000 nM

SMILES: CN(C)C(=O)NCCCCN(C[C@H]1Cc2ccccc2CN1)[C@H]1CCCc2cccnc21
- pIC50 [1]: 6.74
- CC50 ([2]; magi-ccr5): > 10000 nM

SMILES: NC(=O)NCCCCN(C[C@H]1Cc2ccccc2CN1)[C@H]1CCCc2cccnc21
- pIC50 [1]: 8.52
- CC50 ([2]; magi-ccr5): > 10000 nM

SMILES: CN(C)CCCCN(C[C@H]1Cc2ccccc2CN1)[C@H]1CCCc2cccnc21
- Ratio IC50 [3]: 2
- pIC50 [1]: 8.10
- CC50 ([2]; MAGI-CCR5 cells): > 10000 nM

SMILES: NCCCCN(C[C@@H]1Cc2ccccc2CN1)[C@H]1CCCc2cccnc21
- CC50 ([2]; MAGI-CCR5 cells): > 10000 nM
